Experimental data taken from ChEMBL document CHEMBL2010771, “Studies toward novel peptidomimetic inhibitors of thioredoxin-thioredoxin reductase system” (J Med Chem, 2012).

What was measured:
[1] = Inhibition of human recombinant Trx1/TrxR assessed as reduction in number of free thiols from reduced insulin after 30 mins by insulin reduction assay
Outline: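 At least seven compound concentrations. Incubated 30 min at 37 °C, stopped with 8 mM DTNB in 8 M guanidine HCl, A412. IC50 from four-parameter logistic fit. Triplicates, mean ± SD, n ≥ 3.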

[2] = system: EMT6; assay: Cytotoxicity against mouse EMT6 cells after 72 hrs by crystal violet staining; format: functional; conditions: EMT6, 72 h, read-out: LD50 (the source's name)
[3] = Cytotoxicity against mouse PancO2 cells after 72 hrs by crystal violet staining; format: functional; conditions: read-out: LD50 (the source's name)
[4] = Solubility of the compound in biological media; format: ADME
[5] = Chemical stability of the compound; format: physicochemical

Compound | IC50 [1] | CC50 [2] | CC50 [3] | solubility [4] | Stability [5]
COC(=O)C(C)(CBr)CBr | > 50 µM | – | – | – | –
COC(=O)C(CBr)CBr | 1.2 µM | > 50 µM | > 50 µM | – | –
C=C(CI)C(=O)N(Cc1ccccc1)[C@@H](CC(C)C)C(=O)NCC(=O)OCc1ccccc1 | 3.9 µM | > 50 µM | > 50 µM | – | –
C=C(CBr)C(=O)N(Cc1ccc(OC)cc1OC)[C@@H](CC(C)C)C(=O)NCC(=O)OCC | 8.9 µM | > 50 µM | > 50 µM | – | –
C=C(COC(=O)c1c(Cl)cccc1Cl)C(=O)N[C@@H](CC(C)C)C(=O)NCC(=O)OCC | 3 µM | 5.5 µM | 3 µM | Insoluble | –
C=C(COC(=O)c1c(Cl)cccc1Cl)C(=O)OC | 0.2 µM | > 25 µM | > 25 µM | – | Unstable
C=C(C)C(=O)N(Cc1ccccc1)[C@@H](CC(C)C)C(=O)NCC(=O)OCc1ccccc1 | > 50 µM | > 50 µM | > 50 µM | – | –
C=C(CBr)C(=O)N(Cc1ccccc1)[C@@H](CC(C)C)C(=O)NCC(=O)OCc1ccccc1 | 10 µM | > 50 µM | > 50 µM | – | –
C=C(CBr)C(=O)N[C@@H](CC(C)C)C(=O)NCC(=O)OCC | 2.4 µM | > 25 µM | > 50 µM | – | –
